Experimental data: PMC12722729 (Scientific Reports, 2025)
Where “and” joins values, the source holds several entries; their conditions need not be identical. Equal values may be shown once. Read-outs that look alike come from different tables or passages of the source.

Experiments:
[1] = tested on: Jurkat cells; assay: Annexin V-FITC/propidium iodide labelling; format: cell-based, human; conditions: 24 h, each compound at its IC50, mean ± SEM
Outline: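 Cells were spun at 220 x g for 5 min at 4 °C and washed in chilled PBS. They were stained with Annexin V-FITC in binding buffer for 13 min at room temperature in the dark, then with PI for 2 min. Samples were diluted in binding buffer and analysed by flow cytometry.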

[2] = tested on: WIL2-NS cells; assay: MTT cytotoxicity and selectivity index, WIL2-NS cells; format: cell-based, human; conditions: IC50 WIL2-NS compared to IC50 Jurkat
[3] = tested on: Jurkat cells; assay: MTT cytotoxicity assay, Jurkat cells; format: cell-based, human; conditions: read-out: IC50 for Jurkat cell proliferation, 24 h
Outline: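 Jurkat E6-1 cells were grown in RPMI-1640 with L-glutamine, 10% FBS and 1% penicillin-streptomycin at 37 °C and 5% CO2. The test compound was diluted 1:2 serially in medium from a top concentration of 10 or 5 µM. Cells at a final 1 × 10⁶ cells/mL were exposed for 24 h. MTT was added (final 0.45 mg/mL) for 4 h at 37 °C, formazan was dissolved in DMSO, and OD was read at 570 nm. IC50 was taken as 50% growth inhibition. Three independent experiments, mean ± SEM.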

[4] = tested on: caspase-8; assay: CaspGLOW active caspase staining, caspase-8; format: cell-based, human; conditions: Jurkat, OC2 at IC50, 2 and 4 h
Outline: (§1)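 Jurkat E6-1 cells in RPMI-1640 with 10% FBS at 1 × 10⁶ cells/mL were exposed to the test compound for 2 or 4 h. Cells were washed, resuspended in fresh medium and stained 1 h at 37 °C with a FITC-conjugated inhibitor: IETD-FMK (caspase-8), LEHD-FMK (caspase-9) or DEVD-FMK (caspase-3). After washing, cells were read by flow cytometry. Mean ± SEM of 3 replicates; ANOVA/Tukey versus untreated.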

[5] = tested on: caspase-9; assay: CaspGLOW active caspase staining, caspase-9; format: cell-based, human; conditions: Jurkat, OC2 at IC50, 2 and 4 h
Outline: as §1

[6] = cited from earlier work
[7] = tested on: Jurkat cells; assay: TMRE staining, mitochondrial membrane potential; format: cell-based, human
[8] = tested on: p21; assay: Western blot, p21; format: cell-based, human; conditions: Jurkat, OC2 at IC50, 0.5-6 h
Outline: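 Jurkat cells at 1 × 10⁶ cells/mL were treated for 0.5 to 6 h, then washed in ice-cold PBS and lysed in RIPA buffer (spun 13500 rpm, 30 min, 4 °C). Protein was measured by Bradford assay and 25 µg per lane run on SDS-PAGE, then transferred to PVDF. Blots were blocked in 5% BSA/TBS-T for 1.5 h, given primary antibody overnight at 4 °C and HRP anti-rabbit for 1 h, then detected by ECL. β-actin served as loading control; band intensity is in arbitrary units, n = 3.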

[9] = tested on: cleaved-PARP; assay: Western blot, cleaved-PARP; format: cell-based, human; conditions: Jurkat, OC2 at IC50, 0.5-6 h
Outline: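 Jurkat cells (1 × 10⁶ cells/mL) were treated with the test compound at its IC50 for 0.5–6 h. Cells were washed in ice-cold PBS and lysed in RIPA, and lysates were cleared at 13500 rpm for 30 min at 4 °C; protein was measured by Bradford. 25 µg per lane was run on SDS-PAGE and transferred to PVDF. Membranes were blocked in 5% BSA/TBS-T for 1.5 h, given primary antibody overnight at 4 °C and HRP anti-rabbit for 1 h, and developed by ECL. β-actin served as loading control. Three independent replicates, arbitrary units, mean ± SEM.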

[10] = tested on: K562 cells; conditions: cited from earlier work
[11] = tested on: Jurkat cells; assay: NAC pre-treatment followed by Annexin V-FITC/PI; format: cell-based, human; conditions: 20 or 50 µM NAC 1 h, then OC2 at IC50 24 h
[12] = tested on: Jurkat cells; assay: Cell cycle checkpoint analysis; format: cell-based, human; conditions: OC2 at IC50, 2 and 4 h
[13] = tested on: caspase-3; assay: CaspGLOW active caspase staining, caspase-3; format: cell-based, human; conditions: Jurkat, OC2 at IC50, 4 h
Outline: as §1

[14] = tested on: Jurkat cells; assay: DHE staining, intracellular ROS; format: cell-based, human; conditions: OC2 at IC50, 1-6 h

## CCN(CC)C(=S)[S][Sn]([c]1ccccc1)([c]1ccccc1)[c]1ccccc1 [OC5, Triphenyltin(IV) diethyldithiocarbamate]
[1]
  Percentage of apoptotic events: 73.4 ± 4.8%
[2]
  Selectivity index (SI): 0.57
[3]; MTT, mean ± S.E.M
  IC50: 350 ± 10 nM

## C=CCN(CC=C)C(=S)[S][Sn]([c]1ccccc1)([c]1ccccc1)[c]1ccccc1 [OC4, Triphenyltin(IV) diallyl dithiocarbamate]
[1]
  Percentage of apoptotic events: 84.5 ± 5.3%
[2]
  Selectivity index (SI): 1
[3]; MTT, mean ± S.E.M
  IC50: 200 ± 10 nM

## C=CCN(CC=C)C(=S)[S][Sn]([S]C(=S)N(CC=C)CC=C)([c]1ccccc1)[c]1ccccc1 [OC3, Diphenyltin(IV) diallyl dithiocarbamate]
[1]
  Percentage of apoptotic events: 86.7 ± 2.9%
[2]
  Selectivity index (SI): 0.42
[3]; MTT, mean ± S.E.M
  IC50: 2800 ± 130 nM

## CC(C)N(C(=S)[S][Sn]([S]C(=S)N(C(C)C)C(C)C)([c]1ccccc1)[c]1ccccc1)C(C)C [OC1, Diphenyltin(IV) diisopropyl dithiocarbamate]
[1]
  Percentage of apoptotic events: 68.1 ± 4.2%
[2]
  Selectivity index (SI): 0.37
[3]; MTT, mean ± S.E.M
  IC50: 7100 ± 600 nM

## COc1cc([C@@H]2c3cc4c(cc3[C@@H](O[C@@H]3O[C@@H]5CO[C@@H](C)O[C@H]5[C@H](O)[C@H]3O)[C@H]3COC(=O)[C@H]23)OCO4)cc(OC)c1O [ETO, Etoposide, reference compound]
[3]; Homo sapiens, Jurkat
  IC50: 870 ± 60 nM

## CC(C)N(C(=S)[S][Sn]([c]1ccccc1)([c]1ccccc1)[c]1ccccc1)C(C)C [OC2, Triphenyltin(IV) diisopropyl dithiocarbamate]
[4]
  Caspase-8 activation: remained unchanged compared to the control up to 4 h
[5]
  Cells with active caspase-9: steadily increased from 2 to 4 h post-treatment
[6]; ADMETlab prediction
  Predicted CaCo2 permeability / intestinal absorption: might possess good intestinal absorption
[6]; in silico
  Inhibition of major CYP450 enzymes (predicted): predicted not to inhibit any major CYP450 enzymes
  Mutagenic and carcinogenic potential (predicted): may lack mutagenic and carcinogenic potential
  P-gp substrate or inhibitor (predicted): unlikely to be a substrate or inhibitor of P-gp
  Skin sensitization or liver injury (predicted): might not cause skin sensitization or liver injury
[7]; OC2 at IC50, 1 h
  TMRE-negative cells (loss of ΔΨm): slight increase in TMRE-negative cells
[7]; OC2 at IC50, 2 h
  TMRE-negative cells (loss of ΔΨm): 33.0 ± 4.5%
[7]; OC2 at IC50, 4 h
  TMRE-negative cells (loss of ΔΨm): 37.4 ± 2.4%
[7]; OC2 at IC50, 6 h
  TMRE-negative cells (loss of ΔΨm): 43.2 ± 5.5%
[1]
  Percentage of apoptotic events: 55.6 ± 5.0% and 55% and 55.6 ± 4.95%
[8]
  p21 protein expression: statistically significant (p < 0.05) at later time points (4 and 6 h)
[9]
  Cleaved-PARP protein expression: marked rise (p < 0.05) at 6 h
[10]; IC50 dose, 6 h
  ROS levels, K562: substantial elevation in ROS levels (p < 0.05)
[10]; at IC50 concentration
  Apoptotic cells, K562: 57.1 ± 4.5%
[10]
  Cell cycle progression, K562: blocking cell cycle progression at the S phase checkpoint
  Selectivity index (SI), K562 cells: 1
[10]; read-out: IC50 (inhibiting 50% of cell growth), K562 cells
  IC50: 550 nM
[11]
  Apoptotic cells after NAC pre-treatment: significantly decreased the number of apoptotic cells
[2]
  Selectivity index (SI): 5.5
[12]
  Cell cycle distribution: halted the Jurkat cell cycle in the G0/G1 phase
[3]; MTT, mean ± S.E.M
  IC50: 100 ± 10 nM
[13]
  Caspase-3 positive cells: significant increase in caspase-3 positive cells
[14]
  Intracellular ROS production: time-dependent increase in ROS production
